According to ChEMBL document CHEMBL4266019, “Discovery and Structure-Activity-Relationship Study of N-Alkyl-5-hydroxypyrimidinone Carboxamides as Novel Antitubercular Agents Targeting Decaprenylphosphoryl-β-d-ribose 2'-Oxidase” (J Med Chem, 2018):
Changes are numbered by the printed parent chain. In brackets after ≈: the same amount, converted by molar mass. Activity calls are given as the source filed them. The calls are words filed in the database; no cut-off is given here.

Columns and labels:
[1] = test system: Mycobacterium tuberculosis; experiment: Antitubercular activity against Mycobacterium tuberculosis H37Rv harboring dprE1-dprE2 mutant after 10 days in absence of anhydrotetracycline; assay type: functional, organism-based
Summary of the method: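 DprE12–TetON1 strain (H37Rv with integrated attL5 plasmid constitutively expressing dprE1, dprE2, aftA, embC) washed and diluted to OD580nm 0.01 in drug-free 7H9-based medium. Half received anhydrotetracycline 500 ng/mL. Tested against 14-point 2-fold dilutions, 1% DMSO final, at 37 °C, 5% CO2. OD580nm read at day 10. BTZ043 and TCA1 served as positive controls.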

[2] = test system: T1, Decaprenylphosphoryl-beta-D-ribose oxidase (Mycobacterium tuberculosis (strain ATCC 25618 / H37Rv)), P9WJF1 [Y314C]; experiment: Inhibition of DprE1 Y314C mutant in Mycobacterium tuberculosis H37Rv assessed as bacterial growth inhibition after 4 weeks
T1 sequence (whole entry): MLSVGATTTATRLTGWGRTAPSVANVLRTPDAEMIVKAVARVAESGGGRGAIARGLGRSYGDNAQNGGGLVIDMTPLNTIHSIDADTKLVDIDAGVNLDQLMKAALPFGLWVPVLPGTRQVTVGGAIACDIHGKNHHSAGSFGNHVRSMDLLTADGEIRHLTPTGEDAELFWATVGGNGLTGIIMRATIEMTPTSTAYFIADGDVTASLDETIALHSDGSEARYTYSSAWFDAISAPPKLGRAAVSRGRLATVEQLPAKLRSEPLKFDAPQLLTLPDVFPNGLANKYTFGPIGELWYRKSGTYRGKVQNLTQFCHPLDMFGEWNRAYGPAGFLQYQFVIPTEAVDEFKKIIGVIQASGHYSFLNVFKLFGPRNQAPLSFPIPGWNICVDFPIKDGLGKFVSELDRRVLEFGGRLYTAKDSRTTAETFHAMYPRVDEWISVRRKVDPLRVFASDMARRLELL

[3] = test system: Mycobacterium tuberculosis H37Rv; experiment: Ratio of MIC for inhibition of DprE1 Y314H mutant-mediated growth of Mycobacterium tuberculosis H37Rv to MIC for inhibition of DprE1-mediated growth of Mycobacterium tuberculosis H37Rv
Summary of the method: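 Resistant mutants were selected by plating 10^7, 10^8 and 10^9 H37Rv cells on 7H11/OADC agar containing 2×, 5× and 10× MIC of the hit compound, then incubating at 37 °C for 4 weeks. Colonies from 10× MIC plates were grown in 7H9/ADC and MIC-tested against the parental strain. Whole-genome sequencing found the DprE1 Y314H mutation.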

[4] = test system: T2, Decaprenylphosphoryl-beta-D-ribose oxidase (Mycobacterium tuberculosis (strain ATCC 25618 / H37Rv)), P9WJF1 [P116S]; experiment: Inhibition of DprE1 P116S mutant in Mycobacterium tuberculosis H37Rv assessed as bacterial growth inhibition after 4 weeks
T2 sequence (whole entry): T1 sequence (whole entry) with P116S, C314Y

[5] = test system: T3, Decaprenylphosphoryl-beta-D-ribose oxidase (Mycobacterium tuberculosis (strain ATCC 25618 / H37Rv)), P9WJF1 [N364S]; experiment: Inhibition of DprE1 N364S mutant in Mycobacterium tuberculosis H37Rv assessed as bacterial growth inhibition after 4 weeks
T3 sequence (whole entry): T1 sequence (whole entry) with C314Y, N364S

[6] = test system: T4, Decaprenylphosphoryl-beta-D-ribose oxidase (Mycobacterium tuberculosis (strain ATCC 25618 / H37Rv)), P9WJF1 [Y314H]; experiment: Inhibition of DprE1 Y314H mutant in Mycobacterium tuberculosis H37Rv assessed as bacterial growth inhibition after 4 weeks
T4 sequence (whole entry): T1 sequence (whole entry) with C314H
Summary of the method: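 Resistant mutants were selected by plating 10^7–10^9 H37Rv cells on 7H11/OADC containing 2×, 5× or 10× MIC, with drug-free plates for counts, at 37 °C for 4 weeks. Colonies from 10× MIC were regrown in 7H9/ADC and MIC-tested. Genomes were sequenced after CTAB DNA isolation.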

SMILES: CC[C@@H](CO)NCCN[C@@H](CC)CO
- Activity [1]: Active

SMILES: CCOC(=O)NC(=O)c1ccsc1NC(=O)c1nc2ccccc2s1
- Activity [1]: Active

SMILES: Cn1c(Cc2ccccc2C(F)(F)F)nc(C(=O)NCc2ccccc2)c(O)c1=O
- MIC [2]: 25 µM (≈ 10.4 µg/mL)
- Ratio [3]: > 16
- MIC [4]: 18.8 µM (≈ 7.85 µg/mL)
- MIC [5]: 2.34 µM (≈ 0.977 µg/mL)
- MIC [6]: > 50 µM

SMILES: CC(NC(=O)c1nc(Cc2ccccc2C(F)(F)F)n(C)c(=O)c1O)c1ccccc1 (centres undefined)
- Activity [1]: inactive

SMILES: C[C@H]1COC2(CCN(c3nc(=O)c4cc(C(F)(F)F)cc([N+](=O)[O-])c4s3)CC2)O1
- Activity [1]: Active
